Data taken from ChEMBL document CHEMBL4428118, “Optimization of pyrimidinol antioxidants as mitochondrial protective agents: ATP production and metabolic stability” (Bioorg Med Chem, 2016).
Calls of active or inactive are those of the source. The calls are words filed in the database; no cut-off is given here.

Assays:
GM15850 [1] = assay: Cytoprotective activity against DEM induced oxidative stress in FRDA patient derived lymphocyte GM15850 assessed as cell viability at 0.5 uM pre-incubated for 16 hrs followed by DEM addition for 6 hrs by calcein AM/EthD-1 staining based flow cytometry; type: functional; conditions: Homo sapiens
How it was run: (§1)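 Seeding 5 × 10^5 cells/mL, compound for 16 h at 37 °C, then 5 mM DEM for 6 h. Cells washed, resuspended in PBS with 25 mM galactose. Stained with 0.1 μM calcein AM and 0.1 μM EthD-1, 15 min at 37 °C in the dark. FL1-H/FL2-H read, 10,000 events. Viability relative to DMSO vehicle control.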

GM15850 [2] = assay: Increase in total intracellular ATP levels in FRDA patient derived lymphocyte GM15850 grown in galactose medium at 5 uM after 48 hrs by luciferin-luciferase reaction based bioluminescence assay relative to control; type: functional, Homo sapiens
How it was run: (§2)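 Cells at 2 × 10^5 cells/mL in glucose-free RPMI with 25 mM galactose, 10% dialyzed FBS and 2 mM glutamine. Compound exposure 48 h at 37 °C, 5% CO2. Total ATP read by luciferin-luciferase bioluminescence. Expressed as % of untreated control, mean of at least three independent runs; Student's t-test, p ≤ 0.05 versus vehicle.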

[3] = Stability in bovine liver microsomes assessed as drug recovery at 25 uM after 30 mins in presence of beta-NADPH by HPLC analysis; type: ADME, Bos taurus, Microsome; conditions: cattle, read-out: Drug recovery
How it was run: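 Freshly prepared bovine liver microsomes at 1 mg/mL protein in 50 mM phosphate buffer pH 7.4 with 5 mM MgCl2. Compound at 25 μM final, reaction started with 1 mM β-NADPH, 30 min at 37 °C, stopped with propanol. Control was deactivated microsomes without NADPH. Reversed-phase HPLC with fluorene internal standard. Reported as % remaining versus control, quadruplicate.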

GM15850 [4] = assay: Antioxidant activity in FRDA patient derived lymphocyte GM15850 assessed as inhibition of DEM-induced lipid peroxidation at 0.1 to 1 uM pre-incubated for 16 hrs followed by DEM addition for 120 mins by C11-BODIPY581/591 probe based flow cytometry relative to control; type: functional, cell-based; conditions: Homo sapiens
How it was run: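 Cells seeded at 5 × 10^5 cells/mL in RPMI-1640 with 15% fetal calf serum and 2 mM glutamine. Compounds added 16 h at 37 °C, 5% CO2. Then 1 μM C11-BODIPY581/591 in phenol red-free medium, 30 min in the dark. 5 mM DEM for 120 min, PBS wash, FL1-H read (488 nm excitation). 10,000 events. Green median fluorescence reported as % of DEM-treated control, n = 3.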

GM15850 [5] = assay: Increase in total intracellular ATP levels in FRDA patient derived lymphocyte GM15850 grown in galactose medium at 1 uM after 48 hrs by luciferin-luciferase reaction based bioluminescence assay relative to control; type: functional, Homo sapiens; how it was run: as §2
GM15850 [6] = assay: Inhibition of DEM-induced collapse of mitochondrial membrane potential in FRDA patient derived lymphocyte GM15850 assessed as intact mitochondrial membrane potential at 2500 nM pre-incubated for 16 hrs followed by DEM addition for 120 mins by TMRM dye based flow cytometry (reference value: 91.3 %); type: functional, Homo sapiens; set-up: scale not given: the % may be the effect or the level left
How it was run: (§3)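 Cells (5 × 10^5) pretreated with or without compound for 16 h, then 5 mM DEM for 120 min. Stained with 250 nM TMRM in PBS with 20 mM glucose, 15 min at 37 °C in the dark. FL2-H read, 10,000 events, % cells with high TMRM uptake (intact potential). FCCP as uncoupler control. Means ± SEM of independent experiments run in duplicate.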

GM15850 [7] = assay: Antioxidant activity in FRDA patient derived lymphocyte GM15850 assessed as suppression of DEM-induced intracellular ROS levels at 100 nM pre-incubated for 16 hrs followed by DEM addition for 80 mins by DCFH-DA probe based flow cytometry; type: functional, cell-based; conditions: Homo sapiens
How it was run: (§4)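 Cells (5 × 10^5) pretreated with compound 16 h at 37 °C, then 5 mM DEM for 80 min. Washed, then 10 μM DCFH-DA in PBS with 20 mM glucose for 25 min at 37 °C in the dark. DCF read on FL1-H, 10,000 events. Median fluorescence given as % of DEM-treated control. Duplicates, three independent runs.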

GM15850 [8] = assay: Increase in total intracellular ATP levels in FRDA patient derived lymphocyte GM15850 grown in galactose medium at 20 uM after 48 hrs by luciferin-luciferase reaction based bioluminescence assay relative to control; type: functional, Homo sapiens; how it was run: as §2
GM15850 [9] = assay: Inhibition of DEM-induced collapse of mitochondrial membrane potential in FRDA patient derived lymphocyte GM15850 assessed as intact mitochondrial membrane potential at 1000 nM pre-incubated for 16 hrs followed by DEM addition for 120 mins by TMRM dye based flow cytometry (reference value: 91.3 %); type: functional, Homo sapiens; set-up: scale not given: the % may be the effect or the level left; how it was run: as §3
GM15850 [10] = assay: Effect on mitochondrial membrane potential in FRDA patient derived lymphocyte GM15850 incubated for 16 hrs by TMRM dye based flow cytometry; type: cell-based; conditions: human, gm15850, 16 h
GM15850 [11] = assay: Inhibition of DEM-induced collapse of mitochondrial membrane potential in FRDA patient derived lymphocyte GM15850 assessed as intact mitochondrial membrane potential at 100 nM pre-incubated for 16 hrs followed by DEM addition for 120 mins by TMRM dye based flow cytometry (reference value: 91.3 %); type: functional, Homo sapiens; set-up: scale not given: the % may be the effect or the level left; how it was run: as §3
GM15850 [12] = assay: Cytoprotective activity against DEM induced oxidative stress in FRDA patient derived lymphocyte GM15850 assessed as cell viability at 0.1 uM pre-incubated for 16 hrs followed by DEM addition for 6 hrs by calcein AM/EthD-1 staining based flow cytometry; type: functional; conditions: Homo sapiens; how it was run: as §1
GM15850 [13] = assay: Inhibition of DEM-induced collapse of mitochondrial membrane potential in FRDA patient derived lymphocyte GM15850 assessed as intact mitochondrial membrane potential pre-incubated for 16 hrs followed by DEM addition for 120 mins by TMRM dye based flow cytometry; type: functional, cell-based; conditions: Homo sapiens; how it was run: as §3
GM15850 [14] = assay: Increase in total intracellular ATP levels in FRDA patient derived lymphocyte GM15850 grown in galactose medium after 48 hrs by luciferin-luciferase reaction based bioluminescence assay; type: functional, cell-based; conditions: Homo sapiens; how it was run: as §2
GM15850 [15] = assay: Antioxidant activity in FRDA patient derived lymphocyte GM15850 assessed as suppression of DEM-induced intracellular ROS levels at 2.5 uM pre-incubated for 16 hrs followed by DEM addition for 80 mins by DCFH-DA probe based flow cytometry; type: functional, cell-based; conditions: Homo sapiens; how it was run: as §4
GM15850 [16] = assay: Antioxidant activity in FRDA patient derived lymphocyte GM15850 assessed as suppression of DEM-induced intracellular ROS levels pre-incubated for 16 hrs followed by DEM addition for 80 mins by DCFH-DA probe based flow cytometry; type: functional, cell-based; conditions: Homo sapiens; how it was run: as §4

Row | Structure (SMILES) | Activity (GM15850 [1]) | Activity (GM15850 [2]) [%] | remaining at 0.5 h, 25 µM [3] [%] | Activity (GM15850 [4]) | Activity (GM15850 [5]) [%] | Activity (GM15850 [6]) [%] | Activity (GM15850 [7]) | Activity (GM15850 [8]) [%] | Activity (GM15850 [9]) [%] | Activity (GM15850 [10]) | Activity (GM15850 [11]) [%] | Activity (GM15850 [12]) | Activity (GM15850 [13]) | Activity (GM15850 [14]) | Activity (GM15850 [15]) | Activity (GM15850 [16])
1 | CCCCCCCCCCCCCCCCc1nc(N2CCC2)nc(OC)c1O | Active | 109 | 58 | Active | 102 | 86.8 | Active | 74 | 88.8 | Non-Toxic | 90.5 | inactive | Dose-dependent effect |  |  | 
2 | CCCCCCCCCCCCCCCOc1nc(N2CCC2)nc(C)c1O | Active | 68 | 62 | Active | 96 | 77.2 | Active | 11 | 82.7 | Non-Toxic | 88.9 | inactive | Dose-dependent effect | Dose-dependent effect |  | 
3 | CCCCCCCCCCCCCCCCc1nc(N(C)C)nc(OC)c1O |  | 107 | 46 | Active | 115 | 85.8 | Active | 88 | 88.3 | Non-Toxic | 92 | inactive | Dose-dependent effect |  |  | 
4 | CCCCCCCCCCCCCCCCc1nc(N2CCCC2)nc(OC2CCC2)c1O | inactive | 107 | 72 | inactive | 98 | 70.4 | inactive | 102 | 52.3 | Non-Toxic | 42.5 | inactive | Dose-dependent effect |  | Active | Dose-dependent effect
5 | CCCCCCCCCCCCCCCCc1nc(N2CCC2)nc(OC2CCC2)c1O | inactive | 112 | 65 | inactive | 98 | 83.4 | inactive | 103 | 66.6 | Non-Toxic | 55 | inactive | Dose-dependent effect |  | Active | Dose-dependent effect
6 | CCCCCCCCCCCCCCCCc1nc(N2CCCCC2)nc(OC2CCC2)c1O | inactive | 106 | 72 | inactive | 99 | 62.3 | inactive | 100 | 32.4 | Non-Toxic | 7.8 | inactive | Dose-dependent effect |  | Active | Dose-dependent effect
7 | CCCCCCCCCCCCCCCCc1nc(N2CCC2)nc(OC(C)C)c1O | Active | 109 | 76 | Active | 106 | 87.5 | Active | 95 | 90.4 | Non-Toxic | 91.5 | inactive | Dose-dependent effect |  |  | 
8 | CCCCCCCCCCCCCCCCc1nc(N2CCC2)nc(C)c1O | Active | 98 | 57 | Active | 109 | 83.3 | Active | 60 | 86.5 | Non-Toxic | 91.1 | inactive | Dose-dependent effect |  |  | 
9 | CCCCCCCCCCCCCCCCc1nc(N2CCC2)nc(OCC)c1O | Active | 108 | 54 | Active | 100 | 88 | Active | 96 | 87.6 | Non-Toxic | 88.9 | inactive | Dose-dependent effect |  |  | 
